PMC11316633 (European journal of medicinal chemistry, 2024)

Assays:
[1] = tested on: LONRF2; experiment: Western blot of LONRF2; type: cell-based; conditions: 0.1 to 5 μM
Summary of the method: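 Immunoblot with anti-LONRF2 1:1000 overnight at 4 °C and β-actin 1:5000 as loading control. RIPA lysates with protease/phosphatase inhibitors were BCA-equalised, run on 4–20% SDS-PAGE, and transferred to nitrocellulose. IRDye secondaries were applied for 1 h at room temperature, followed by infrared scanning.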

[2] = target: T1, CDK7 (Homo sapiens, UniProt P50613); experiment: Immunoblot analysis of CDK7 degradation in Jurkat cells; type: cell-based
T1 sequence (P50613 2-346 limits assumed): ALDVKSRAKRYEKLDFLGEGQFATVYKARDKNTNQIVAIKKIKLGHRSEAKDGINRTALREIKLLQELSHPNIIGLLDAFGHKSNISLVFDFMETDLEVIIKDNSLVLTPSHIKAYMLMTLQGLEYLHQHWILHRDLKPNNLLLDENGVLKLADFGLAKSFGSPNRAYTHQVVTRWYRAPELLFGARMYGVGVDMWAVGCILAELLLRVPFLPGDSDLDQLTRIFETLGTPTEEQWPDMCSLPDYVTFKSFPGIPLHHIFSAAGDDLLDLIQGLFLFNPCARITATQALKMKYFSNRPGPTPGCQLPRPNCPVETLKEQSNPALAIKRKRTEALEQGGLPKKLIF
T1 sequence (P51946 whole entry partner): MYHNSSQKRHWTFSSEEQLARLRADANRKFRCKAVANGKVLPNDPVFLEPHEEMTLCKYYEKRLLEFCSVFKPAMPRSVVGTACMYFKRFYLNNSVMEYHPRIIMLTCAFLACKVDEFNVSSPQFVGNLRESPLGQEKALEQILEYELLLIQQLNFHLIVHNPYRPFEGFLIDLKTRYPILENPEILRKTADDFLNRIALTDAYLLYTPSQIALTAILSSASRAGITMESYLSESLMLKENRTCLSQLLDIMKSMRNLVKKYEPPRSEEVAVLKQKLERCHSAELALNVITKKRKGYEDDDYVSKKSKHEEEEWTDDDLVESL
T1 sequence (P51948 whole entry partner): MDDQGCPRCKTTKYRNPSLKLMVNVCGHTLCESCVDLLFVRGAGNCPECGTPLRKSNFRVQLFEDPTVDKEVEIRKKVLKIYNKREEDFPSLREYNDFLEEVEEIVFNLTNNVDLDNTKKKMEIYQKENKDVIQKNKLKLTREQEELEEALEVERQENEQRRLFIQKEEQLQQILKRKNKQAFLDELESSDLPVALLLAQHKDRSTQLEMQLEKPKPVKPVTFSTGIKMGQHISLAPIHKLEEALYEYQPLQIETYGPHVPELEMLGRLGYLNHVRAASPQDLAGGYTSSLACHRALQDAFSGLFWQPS
Summary of the method: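 Jurkat cells received test compound at 0.1 or 1 μM for 16 h, 0.1 μM for 0.5–24 h, or a concentration series for 6 h. Other arms were pretreated 2 h with MG132, MLN-4924, parent CDK7 inhibitor or VHL ligand, or used VHL-knockout Jurkat (6 h). Blots: RIPA lysis, 4–20% SDS-PAGE, nitrocellulose, anti-CDK7 1:1000, β-actin 1:5000, IRDye secondaries. Mean ± SEM of three biological replicates.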

[3] = Mouse pharmacokinetic study; type: in vivo, mice
[4] = tested on: CDK1, 2, 4, 5, 6, 8 and 9; experiment: Western blotting analysis of other CDKs in Jurkat cells; type: cell-based, human; conditions: 0.1 to 0.5 μM, 6 hours
Summary of the method: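 Jurkat cells were exposed to test compound at 0.1–0.5 μM for 6 h. Lysis was in ice-cold RIPA (pH 7.4) with protease and phosphatase inhibitors, with BCA protein quantitation. Samples were boiled 10 min at 95 °C, run on 4–20% SDS-PAGE, and transferred to nitrocellulose. Primary antibodies were applied overnight at 4 °C, then IRDye secondaries for 1 h at room temperature, with infrared detection.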

[5] = tested on: OVCAR3 cells proteome; experiment: Multiplexed quantitative mass-spectrometry-based proteomics in OVCAR3 cells; type: cell-based, human; conditions: OVCAR3, 0.1 μM, 6 h
Summary of the method: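 OVCAR3 cells in triplicate plates adhered 24 h, then received 0.1 μM test compound or DMSO for 6 h. Lysis was in 2% SDS buffer, followed by 5 mM DTT (37 °C, 1 h) and 15 mM iodoacetamide. Lys-C then trypsin (each 1:75) digested the samples. 150 μg per sample was TMT18-labelled, fractionated at pH 8, and quantified by SPS-MS3 on an Orbitrap. Target-decoy SEQUEST search; peptides with TMT sum >200 and isolation specificity >0.7 kept.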

[6] = Tolerability during mouse PK study; type: in vivo; conditions: mice
[7] = tested on: MAT1; experiment: Western blotting analysis of MAT1 in OVCAR3 and Jurkat cells; type: cell-based; conditions: Western blot, 6 h
Summary of the method: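 OVCAR3 and Jurkat cells were exposed to test compound for 6 h. RIPA lysates were BCA-equalised, resolved on 4–20% SDS-PAGE, and transferred to nitrocellulose. Blots were probed overnight at 4 °C for MAT1, Cyclin H and CDK7 (each 1:1000) plus β-actin (1:5000), then with IRDye secondaries for 1 h at room temperature, and imaged by infrared scanning.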

[8] = target: T1, CDK7; experiment: Immunoblot analysis of CDK7 degradation in different cell lines; type: cell-based; conditions: 6 h
Summary of the method: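 Cell lines grown in RPMI 1640/10% FBS were exposed to test compound for 6 h. Lysis was in ice-cold RIPA (pH 7.4) with protease/phosphatase inhibitors, with BCA-equalised loading. Proteins were run on 4–20% SDS-PAGE and transferred to nitrocellulose. Blots were probed overnight at 4 °C with anti-CDK7 1:1000 and β-actin 1:5000, then with IRDye secondaries for 1 h at room temperature, and scanned by infrared imaging.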

[9] = tested on: OVCAR3 cells; experiment: CellTiter-Glo proliferation assay, OVCAR3; type: cell-based; conditions: OVCAR3, 72h
Summary of the method: (§1)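 Cells were grown in RPMI 1640 with 10% heat-inactivated FBS and penicillin/streptomycin at 37 °C and 5% CO2, and tested mycoplasma-negative. They were seeded at 10^4/ml and treated in triplicate. Compounds were dispensed by robot from 10 mM or 1 mM stocks, with DMSO equalised across wells. A non-degrading analogue and the parent inhibitor served as controls. After 72 h, CellTiter-Glo was added for 10–15 min at room temperature and luminescence was read.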

[10] = tested on: SUDHL5 cells; experiment: CellTiter-Glo proliferation assay, SUDHL5; type: cell-based; conditions: SUDHL5, 72h
Summary of the method: as §1

[11] = target: CDK7/Cyclin H/MNAT1 (Homo sapiens, UniProt P50613); experiment: Adapta Eu kinase assay; type: biochemical
CDK7/Cyclin H/MNAT1, sequence (P50613 whole entry): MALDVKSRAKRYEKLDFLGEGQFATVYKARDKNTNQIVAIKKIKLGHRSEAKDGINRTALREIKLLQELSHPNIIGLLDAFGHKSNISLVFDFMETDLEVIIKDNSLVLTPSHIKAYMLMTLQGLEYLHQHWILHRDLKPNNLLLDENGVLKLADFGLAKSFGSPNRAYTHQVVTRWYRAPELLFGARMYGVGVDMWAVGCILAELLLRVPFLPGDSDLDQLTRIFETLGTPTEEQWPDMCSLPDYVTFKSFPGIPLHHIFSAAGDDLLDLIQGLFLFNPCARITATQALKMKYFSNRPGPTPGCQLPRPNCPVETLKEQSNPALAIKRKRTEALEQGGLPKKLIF
CDK7/Cyclin H/MNAT1, sequence (P51946 whole entry partner): as the sequence (P51946 whole entry partner) above
CDK7/Cyclin H/MNAT1, sequence (P51948 whole entry partner): as the sequence (P51948 whole entry partner) above
Summary of the method: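 CDK7/Cyclin H/MNAT1 complex tested by an outside contract service in Adapta Eu format, with ATP at its Km concentration.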

[12] = tested on: Jurkat cells; experiment: CellTiter-Glo proliferation assay, Jurkat; type: cell-based, human; conditions: 72h
Summary of the method: as §1

[13] = tested on: Molt4 cells; experiment: CellTiter-Glo proliferation assay, Molt4; type: cell-based; conditions: Molt4, 72h
Summary of the method: as §1

[14] = tested on: A549 cells; experiment: CellTiter-Glo proliferation assay, A549; type: cell-based; conditions: A549, 72h
Summary of the method: as §1

[15] = Jurkat cells, 0.1 μM or 1 μM, 16 h, Western blot

Question: With Cc1ncsc1-c1ccc([C@H](C)NC(=O)[C@@H]2C[C@@H](O)CN2C(=O)[C@@H](NC(=O)CCCC#Cc2ccc(C(=O)Nc3n[nH]c4c3CN(C(=O)N[C@H](CN(C)C)c3ccccc3)C4(C)C)cc2)C(C)(C)C)cc1 [Compound 17, N-((S)-2-(dimethylamino)-1-phenylethyl)-3-(4-(6-(((S)-1-((2S,4R)-4-hydroxy-2-(((S)-1-(4-(4-methylthiazol-5-yl)phenyl)ethyl)carbamoyl)pyrrolidin-1-yl)-3,3-dimethyl-1-oxobutan-2-yl)amino)-6-oxohex-1-yn-1-yl)benzamido)-6,6-dimethyl-4,6-dihydropyrrolo[3,4-c]pyrazole-5(1H)-carboxamide] as the molecule, how does the LONRF2 degradation [1] read?
Answer: did not observed LONRF2 degradation

Question: And the “CDK7 degradation (in words)” value [2, 15]?
Answer: most effective degrader for CDK7

Question: What about the “reduction in CDK7 protein” value [2, 15] of the same molecule?
Answer: up to 95%

Question: What about the “time at which degradation of CDK7 was observable” value ([2]; Jurkat cells, 0.1 μM, time course up to 24 hours) of the same molecule?
Answer: ≤ 0.5 h

Question: And the “CDK7 degradation after pretreatment with MG132 or MLN-4924” value ([2]; Jurkat cells, 2 h pretreatment, then 17 for 6 h)?
Answer: rescued CDK7 degradation

Question: And the hook effect ([2]; Jurkat cells, 6 h, up to 5 μM)?
Answer: no hook effect was observed

Question: And the “CDK7 degradation, concentration dependence” value ([2]; Jurkat cells, different concentrations, 6 h)?
Answer: efficiently induced CDK7 degradation in a dose-dependent manner

Question: And the “CDK7 degradation in cells lacking VHL” value ([2]; VHL-knockout Jurkat cells vs wild-type, 6 h)?
Answer: completely abrogated

Question: What about the concentration at 6 h ([3]; male, CD1, mouse, plasma, ip, 10 mg/kg) of the same molecule?
Answer: 1490 nM

Question: What about the clearance ([3]; mice, IV 3 mg/kg and IP 10 mg/kg) of the same molecule?
Answer: low clearance

Question: And the maximum plasma concentration ([3]; mice, single IP injection, 10 mg/kg)?
Answer: 3.39 µM

Question: And the “protein levels of other CDK family members” value [4]?
Answer: barely affected the protein levels

Question: And the “CDK7 abundance (proteomics)” value [5]?
Answer: significantly downregulated

Question: And the “Cyclin H abundance (proteomics)” value [5]?
Answer: significantly downregulated

Question: And the “number of significantly changed proteins” value ([5]; 6538 proteins identified, 1.75-fold cutoff, p-value < 0.001, vs DMSO)?
Answer: only three significantly changed proteins were identified

Question: And the clinical signs ([6]; during the PK study)?
Answer: no clinical signs were observed

Question: What about the tolerability ([6]; single dose IV 3 mg/kg or IP 10 mg/kg) of the same molecule?
Answer: well tolerated

Question: What about the MAT1 protein level [7] of the same molecule?
Answer: dose-dependent downregulation

Question: What about the CDK7 degradation ([8]; A549 lung adenocarcinoma cell line) of the same molecule?
Answer: Robust degradation

Question: What about the CDK7 degradation ([8]; Molt4 T lymphoblast cell line) of the same molecule?
Answer: Robust degradation

Question: What about the CDK7 degradation ([8]; OVCAR3 ovarian adenocarcinoma cell line) of the same molecule?
Answer: Robust degradation

Question: And the CDK7 degradation ([8]; SUDHL5 B-cell lymphoma cell line)?
Answer: Robust degradation

Question: And the “antiproliferative effect (in words)” value [9]?
Answer: efficacies comparable to its parental compound YKL-5–167

Question: Which results are given for Cc1ncsc1-c1ccc([C@H](C)NC(=O)[C@@H]2C[C@H](O)CN2C(=O)[C@@H](NC(=O)CCCC#Cc2ccc(C(=O)Nc3n[nH]c4c3CN(C(=O)N[C@H](CN(C)C)c3ccccc3)C4(C)C)cc2)C(C)(C)C)cc1 [Compound 17-Neg, N-((S)-2-(dimethylamino)-1-phenylethyl)-3-(4-(6-(((S)-1-((2S,4S)-4-hydroxy-2-(((S)-1-(4-(4-methylthiazol-5-yl)phenyl)ethyl)carbamoyl)pyrrolidin-1-yl)-3,3-dimethyl-1-oxobutan-2-yl)amino)-6-oxohex-1-yn-1-yl)benzamido)-6,6-dimethyl-4,6-dihydropyrrolo[3,4-c]pyrazole-5(1H)-carboxamide]?
Answer: level of CDK7 protein ([2]; Jurkat cells, 6 h, negative control): fails to reduce the level of CDK7 protein; antiproliferative effect (in words) [10]: much weaker antiproliferative effect; IC50 [11]: 21.1 nM; anti-proliferative effect (in words) [12]: much weaker anti-proliferative effect; antiproliferative effect (in words) [13]: much weaker antiproliferative effect; antiproliferative effect (in words) [14]: much weaker antiproliferative effect; antiproliferative effect (in words) [9]: much weaker antiproliferative effect
